The term GI50 denotes the concentration at which growth is held to half of that of the control. One may read the IC50 as the concentration that inhibits the measured activity by half.

Assay [1] deals with HUVEC. Nature of the assay: Antiangiogenic activity against HUVEC assessed as inhibition of total tube length at 1 uM after 16 hrs by inverted microscopy. It counts as functional, cell-based. To be noted: Homo sapiens. The gist of the method:
(§1)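 HUVECs in M199 with 1% FBS and penicillin/streptomycin, 50,000 cells per well, on Matrigel diluted 1:1 with DMEM and set at 37°C. Cells attached for 20-30 min, then got DMSO, suramin (10 uM) or drug at 10, 1 or 0.1 μM for 16 h. Eight phase-contrast fields per well were imaged. Total tube length and junctions were scored relative to DMSO (100%). Each assay was repeated at least three times.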

Assay [2] is described as follows: Antiproliferative activity against mouse MERP MB cells assessed as cell growth inhibition using methyl-[3H]thymidine after 48 hrs by liquid scintillation spectrophotometry. It counts as functional. To be noted: Medulloblastoma cell. The essentials:
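Primary MB cells isolated from Math1-Cre-ER;Ptc fl/fl (MERP) mouse tumours were cultured in vitro and exposed to compound for 48 h to measure proliferation. GI50 is the mean ± SEM of at least two separate experiments in triplicate.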

Assay [3] has as its system HUVEC. In words: Antiproliferative activity against HUVEC assessed as inhibition of VEGF induced cell proliferation after 72 hrs by MTS assay. It counts as functional. To be noted: Homo sapiens. The essentials:
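HUVECs were seeded at 3,000 cells/well, attached overnight, then treated with varying drug concentrations. Metabolic activity was read with MTS/PMS after 72 h. GI50 is the mean ± SEM of at least two separate experiments run in triplicate.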
(Tetrazolium dyes change colour on reduction, which living cells bring about.)

The nature of assay [4]: Inhibition of hedgehog pathway in mouse Shh-Light2 cells after 46 hrs by luciferase reporter gene assay. In kind it is cell-based. To be noted: Shh Light2, 46 h. Background: In a reporter assay the amount or activity of a reporter protein is the signal.
The nature of assay [5]: Inhibition of hedgehog pathway in mouse C3H10T1/2 cells assessed as Gli1 mRNA expression at 1 uM after 24 hrs by qPCR method. To be noted: C3H 10T1/2. It counts as cell-based. Also noted: scale not given: the % may be the effect or the level left. The gist of the method:
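C3H10T1/2 mouse embryonic fibroblasts were stimulated with recombinant mouse Sonic Hedgehog (C25II) and co-treated with compound at 1 μM for 24 h. Endogenous Gli1 mRNA was measured by qPCR and expressed as % of the Hh-ligand-only control (100%).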
(In qPCR the cycle at which signal appears reflects the starting amount.)

For assay [6], the system named is HUVEC. Nature of the assay: Antiproliferative activity against HUVEC assessed as inhibition of VEGF induced cell proliferation using methyl-[3H]thymidine after 36 hrs. In kind it is functional, cell-based. To be noted: Homo sapiens.
The nature of assay [7]: Inhibition of hedgehog pathway in mouse ASZ cells assessed as downregulation of Gli1 mRNA expression after 48 hrs by qPCR method. It counts as cell-based. The essentials:
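ASZ murine BCC cells, whose Hh signaling is constitutively active through a heterozygous PTCH1 mutation, got no added agonist. They were treated with a concentration series for 48 h and Gli1 mRNA was quantified by qPCR. IC50 is the mean ± SEM of at least two separate experiments in triplicate.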

Assay [8] relates to HUVEC. In words: Antiangiogenic activity against HUVEC assessed as inhibition of total tube junctions at 1 uM after 16 hrs by inverted microscopy. To be noted: Homo sapiens. It counts as functional, cell-based. The essentials: as §1
Assay [9] is described as follows: Inhibition of hedgehog pathway in mouse MERP MB cells assessed as downregulation of Gli1 mRNA expression after 48 hrs by qPCR method. It counts as cell-based. The essentials:
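Primary medulloblastoma cells from Math1-Cre-ER;Ptc fl/fl mice were incubated with compound for 48 h. Gli1 mRNA was measured by qPCR. IC50 is the mean ± SEM of two separate experiments.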

A short description of assay [10]: Inhibition of hedgehog pathway in mouse C3H10T1/2 cells assessed as downregulation of Gli1 mRNA expression after 24 hrs by qPCR method. It counts as cell-based. To be noted: C3H 10T1/2, 24 h. The gist of the method: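 Hh-ligand-stimulated C3H10T1/2 cells (recombinant mouse Sonic Hedgehog C25II) were exposed to a concentration series of compound for 24 h. Gli1 mRNA was read by qPCR. IC50 is the mean ± SEM of at least two separate experiments in triplicate.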

SMILES strings stand for the structures. The source made the active and inactive calls. The rule behind the calls is not given here.

On to `CCC(C)n1ncn(-c2ccc(N3CCN(c4ccc(OCC5COC(Cn6cncn6)(c6ccc(Cl)cc6Cl)O5)cc4)CC3)cc2)c1=O` (stereo not given) [ITRACONAZOLE], for which the inhibition entry in the assay on HUVEC [1] and in the assay with HUVEC [8] was “Active” in each case. The figures for the GI50 (in [2]; in the assay with HUVEC [3]) were 440 nM and 400 nM, respectively. The half-inhibitory concentration (IC50) in [4] was 690 nM; with HUVEC [6], 160 nM; in [7], 140 nM; in assay [9] it was 390 nM; in assay [10] it was 63 nM. For the same compound, the Activity in [5] turned out to be 1.7%.

Values taken from ChEMBL document CHEMBL3808299 (J Med Chem, 2016).
